CHRM5 PAM: human M5 muscarinic receptor positive allosteric modulators, primary screen, CHO-K1 cells, Fluo-8 calcium fluorescence; CHO-K1 hM5, ACh EC20 PAM; 0% = ACh EC20, 100% = ACh EC100; activation, % at 3 µM; actives 0.3% (n = 360,000);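 active means activation above the run cutoff, the mean activation of all test compounds plus 3 SD, cut at about 18% in these data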
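Assay system: CHO-K1 hM5 cells. Also added: acetylcholine at EC20 concentration, added after compound. Dosing: 3 µM, single dose. Times: compound preincubation 140 s before EC20 acetylcholine addition. Signal: Fluo-8 calcium fluorescence. Measure: % activation relative to EC20 and EC100 ACh responses. Repeats: singlicate, one well per test compound.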
M5 ag: human M5 muscarinic receptor agonists, primary screen, CHO-K1 cells, Fluo-8 calcium fluorescence. Muscarinic acetylcholine receptor M5 (Homo sapiens), P08912. CHO-K1 hM5 cells; 0% DMSO wells, 100% maximal acetylcholine response. activation, % at 3 µM. actives 0.19% (n = 360,000). AID 624037, 2012;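 active means activation above the run's mean over test compounds plus 3 SD, cut at about 23% in these data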;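 further: signal is peak over basal fluorescence ratio across the kinetic read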
M4 PAM: human M4 muscarinic receptor positive allosteric modulators, primary screen, CHO-K1 cells, Fluo-8 calcium fluorescence; Muscarinic acetylcholine receptor M4 (Homo sapiens), P08173; CHO-K1 hM4/Gqi5, ACh EC20; 0% = ACh EC20, 100% = maximal ACh; activation, % at 3 µM; actives 0.4% (n = 360,000);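 active means activation above its plate's cutoff, the mean activation of sample wells plus 3 SD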
Target sequence (P08173 whole entry, looked up): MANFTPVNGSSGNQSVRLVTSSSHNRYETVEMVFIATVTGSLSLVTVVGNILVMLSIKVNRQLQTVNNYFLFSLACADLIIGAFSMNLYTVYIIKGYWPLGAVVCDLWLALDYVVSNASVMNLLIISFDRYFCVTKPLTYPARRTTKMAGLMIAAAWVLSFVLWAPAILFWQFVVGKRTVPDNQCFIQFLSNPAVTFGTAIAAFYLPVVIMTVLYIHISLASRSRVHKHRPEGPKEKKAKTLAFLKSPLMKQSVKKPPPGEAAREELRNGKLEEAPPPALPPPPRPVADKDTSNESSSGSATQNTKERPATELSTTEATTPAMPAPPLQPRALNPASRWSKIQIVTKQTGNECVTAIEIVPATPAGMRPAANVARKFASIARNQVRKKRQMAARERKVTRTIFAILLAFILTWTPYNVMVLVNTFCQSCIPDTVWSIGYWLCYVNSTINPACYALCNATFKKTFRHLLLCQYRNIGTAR
M4 antag: human M4 muscarinic receptor antagonists, primary screen, CHO cells, Fluo-8 calcium fluorescence | AID 624125, 2012 | inhibition, % at 3 µM | CHO-hM4 cells, ACh EC80 | actives 0.73% (n = 360,000);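 active means inhibition above its plate's cutoff, the mean inhibition of sample wells plus 3 SD, cut at about 27% in these data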;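 further: 0% = acetylcholine EC80 with DMSO and 100% = DMSO without agonist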
CHRM5 antagonist: human M5 muscarinic receptor antagonists, primary screen, CHO cells, Fluo-8 calcium fluorescence; actives 0.59% (n = 360,000); CHO-hM5 cells, ACh EC80; inhibition, % at 3 µM; Muscarinic acetylcholine receptor M5 (Homo sapiens), P08912;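 active means inhibition above a per-plate cutoff, the mean of that plate's test compounds plus 3 SD, cut at about 27% in these data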;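 further: 0% = acetylcholine EC80 with DMSO and 100% = DMSO without agonist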
CHRM4 agonist: human M4 muscarinic receptor agonists, primary screen, CHO-K1 cells, Fluo-8 calcium fluorescence; Muscarinic acetylcholine receptor M4 (Homo sapiens), P08173; activation, % at 3 µM; CHO-K1 hM4/Gqi5; vehicle 0%, full acetylcholine response 100%; actives 0.14% (n = 360,000); AID 624127, 2012;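 active means activation above the run mean over all test wells plus 3 SD, cut at about 32% in these data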;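 further: peak over basal fluorescence ratio per well then scaled between controls; 0% = DMSO wells and 100% = acetylcholine at EC100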
Numbers without * were called inactive. A selection: hits, their analogues and other compounds. The true share with any hit is near 1.8%.

For Cc1ccnc(SCC(=O)Nc2sc3c(c2C#N)CCCC3)n1 the results were CHRM5 PAM -16, M5 ag 2, M4 PAM -11, M4 antag 26, CHRM5 antagonist 30* and CHRM4 agonist 13.
CCCNC(=O)c1ccc(N2CCC3(CC2)CC(c2cccc(Br)c2)=NO3)c([N+](=O)[O-])c1 was read as CHRM5 PAM -26, M5 ag 2, M4 PAM -8, M4 antag 33*, CHRM5 antagonist 17 and CHRM4 agonist 11.
CCNc1nc(NC(C)(C)C)nc(N2CCCCC2)n1 was read as CHRM5 PAM -22, M5 ag -10, M4 PAM -21, M4 antag 45*, CHRM5 antagonist 61* and CHRM4 agonist 2.
`CCOc1ccccc1NC(=O)C1CC(=O)n2ncnc2N1` (configuration not stated) gave CHRM5 PAM -6, M5 ag -3, M4 PAM 18, M4 antag 28*, CHRM5 antagonist 6 and CHRM4 agonist 2.
`O=C(Nc1cccc([N+](=O)[O-])c1)Nc1ccc2c(c1)CCC2` gave CHRM5 PAM -14, M5 ag 6, M4 PAM -5, M4 antag 1, CHRM5 antagonist 35* and CHRM4 agonist 18.
Screening CN1CCN(c2ccc(-c3cccc(NC(=O)COc4ccc(Cl)cc4Cl)c3)nn2)CC1 returned CHRM5 PAM -5, M5 ag -5, M4 PAM -3, M4 antag 2, CHRM5 antagonist 14 and CHRM4 agonist 6.
`COC(=O)C1=CN(c2ccc(F)cc2)C=C(C(=O)OC)C1c1ccc([N+](=O)[O-])cc1` gave CHRM5 PAM -7, M5 ag -4, M4 PAM -2, M4 antag -4, CHRM5 antagonist 17 and CHRM4 agonist 0.
Screening COc1cccc(-c2c(C(=O)N/N=C/c3cccs3)nnn2-c2nonc2N)c1 returned CHRM5 PAM -4, M5 ag 31*, M4 PAM 3, M4 antag -9, CHRM5 antagonist -4 and CHRM4 agonist 8.
For CCOC(=O)[C@]12CCCC=C1N(Cc1ccco1)C(=O)[C@H](CC(=O)N1CCC(c3ccccc3)CC1)C2 the results were CHRM5 PAM 10, M5 ag -3, M4 PAM 7, M4 antag -11, CHRM5 antagonist -9 and CHRM4 agonist -3.
`COCCNc1oc(COc2cccc(C)c2)nc1C#N` gave CHRM5 PAM 24*, M5 ag -3, M4 PAM 4, M4 antag -10, CHRM5 antagonist 8 and CHRM4 agonist 0.
C[N+]1(CCC(=O)c2ccccc2)CCCCC1 was read as CHRM5 PAM 7, M5 ag -4, M4 PAM -2, M4 antag 4, CHRM5 antagonist -8 and CHRM4 agonist 0.
Screening CC(C)(C#CC(O)(c1ccccc1)c1ccccc1)N1CCCCC1 returned CHRM5 PAM -30, M5 ag -19, M4 PAM -16, M4 antag 47*, CHRM5 antagonist 42* and CHRM4 agonist 1.
For Cc1ccc(NC(=O)COC(=O)CN2CCSC2=O)cc1Cl the results were CHRM5 PAM 1, M5 ag 6, M4 PAM 11, M4 antag -20, CHRM5 antagonist 1 and CHRM4 agonist 4.
For O=C1[C@H](Cc2ccccc2)NCCCC[C@H](c2ccco2)N1Cc1ccccc1 the results were CHRM5 PAM -15, M5 ag -9, M4 PAM 3, M4 antag 2, CHRM5 antagonist 4 and CHRM4 agonist -1.

Assay outcomes deposited in PubChem by The Scripps Research Institute Molecular Screening Center.
